From PubChem
L929 necroptosis = blocks zVAD induced death of L929 cells. L929 zVAD necroptosis rescue, ATP luminescence, 24 h; with zVAD 60 µM. viability rescue, % at 10 µM. 0.38% of 220,000 active;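 active = activation, scaled between plate controls, above about 75%, limit read from the data; inactive = activation under that limit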;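 note: 0% = zVAD with DMSO and 100% = DMSO alone without zVAD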
S1P4 ag = activates the human S1P4 receptor | activation, % at 4.98 µM | O95977 | S1P4-expressing cell line, agonist reporter assay | 0.35% of 220,000 active; in the data active = activation above about 11%;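 note: 0% = DMSO vehicle and 100% = reference agonist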
Target sequence (O95977 whole entry, looked up): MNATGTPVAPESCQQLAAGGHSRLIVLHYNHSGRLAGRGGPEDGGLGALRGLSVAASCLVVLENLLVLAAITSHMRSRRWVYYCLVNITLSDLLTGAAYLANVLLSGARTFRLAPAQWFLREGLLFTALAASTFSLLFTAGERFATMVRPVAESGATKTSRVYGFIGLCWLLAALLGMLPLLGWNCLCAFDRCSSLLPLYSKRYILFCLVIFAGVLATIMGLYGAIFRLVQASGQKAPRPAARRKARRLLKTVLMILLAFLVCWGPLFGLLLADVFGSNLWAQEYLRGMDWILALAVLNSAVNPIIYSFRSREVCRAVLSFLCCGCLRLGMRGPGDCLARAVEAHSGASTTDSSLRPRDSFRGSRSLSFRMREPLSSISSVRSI
Dynein cargo inh = blocks dynein driven cargo transport along microtubules | 3617.4 mouse cells, GR-EGFP nuclear translocation imaging; test concentration mostly 20 µM; stimulated with dexamethasone, 1 µM; active compounds read low | 0.47% of 220,000 active | z-score, hits read low;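 active = plate z-score of nuclear minus cytoplasmic receptor signal below a set negative limit, without overly bright fluorescence or cell loss, cut at about -3.5 in these data, passing the limit was not always enough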;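 note: z-score of nuclear minus cytoplasmic ring GR-EGFP intensity difference per well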
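Medium: Induction medium lacking tetracycline, stripped serum | Probe or stimulus: 1.0 µM final dexamethasone stimulus | Schedule: 48 h induction, then 1 h compound, then 30 min agonist, 37 °C | Signal: Automated 10x imaging of fixed Hoechst-stained cells | Evaluation: Per-cell GR-EGFP intensity, nucleus versus surrounding cytoplasmic ring, well-averaged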
TNF death inh = blocks TNF-alpha induced death of Jurkat FADD-/- cells | 0.068% of 220,000 active | activation (protection from cell death), % at 10 µM | Jurkat FADD-/- TNF necroptosis rescue, ATP luminescence, 24 h; 0 = TNF only, 100 = no-TNF cells;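 active = activation, meaning protection from cell death, of at least 50% relative to plate controls; inactive = activation below 50%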;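 note: necroptosis triggered by 40 ng/mL TNF-alpha added together with compound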
Tb hexokinase = T. brucei hexokinase 1 inhibition | recombinant TbHK1, G6PDH-coupled NADH A340 | inhibition, % at 10 µM | 0.11% of 220,000 active | AID 1430;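 active = inhibition of 50% or more in the single-dose primary screen; inactive = inhibition below 50%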
S1P4 antagonist = antagonists of human S1P4 receptor. S1P4-expressing cells, antagonist mode, reporter read-out. inhibition, % at 4.98 µM. 0.26% of 220,000 active. AID 1510; in the data active = inhibition above about 29%;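 note: 0% = wells stimulated with agonist and 100% = vehicle wells without agonist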
S1P4 agonist cf = confirmation of human S1P4 receptor agonists | shares compounds with S1P4 ag | S1P4 agonist cell-based reporter assay | activation, % at 4.98 µM | 7% of 740 active; in the data active = activation above about 12%;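 note: 0% = vehicle and 100% = full reference agonist response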
S1P1 ag = human S1P1 agonism as S1P4 agonist counter-screen; shares compounds with S1P4 ag; S1P1 agonist cell-based assay, activation; activation, % at 4.98 µM; 4% of 740 active; AID 1563; in the data active = activation above about 21%;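 note: 0% = vehicle wells and 100% = reference agonist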
* hit, by the source's call. A selection: hits, their analogues and other compounds. The true share with any hit is near 1.5%.

CCCOc1ccc(/C=N/Nc2ccc(C(=O)O)cc2)c(OCCC)c1 was read as L929 necroptosis 3.2, S1P4 ag 11.7*, Dynein cargo inh 0.37, TNF death inh -0.6, Tb hexokinase 4.5, S1P4 antagonist 13.0, S1P4 agonist cf -1.4 and S1P1 ag -1.7.
COc1cccc(NC(=S)N(CCc2c(C)[nH]c3ccccc23)Cc2cccs2)c1 was read as L929 necroptosis 0.3, S1P4 ag 15.8*, Dynein cargo inh -0.75, TNF death inh -0.6, Tb hexokinase -0.1, S1P4 antagonist -7.9, S1P4 agonist cf -1.9 and S1P1 ag -2.5.
Cc1ccc(NC(=S)N(CCN(C)C)Cc2cc3cc(C)cc(C)c3[nH]c2=O)cc1 was read as L929 necroptosis 1.0, S1P4 ag -3.8, Dynein cargo inh -0.036, TNF death inh 7.3, Tb hexokinase 23.5 and S1P4 antagonist -16.9.
Screening COc1ccc(S(=O)(=O)Nc2cccc(N(C)S(C)(=O)=O)c2)cc1Br returned L929 necroptosis 0.5, S1P4 ag 11.4*, Dynein cargo inh -0.204, TNF death inh -0.8, Tb hexokinase -6.7, S1P4 antagonist -7.9, S1P4 agonist cf -1.2 and S1P1 ag 9.4.
For O=C(CN1CCN(c2ccccc2O)CC1)Nc1ccc2c(c1)CCC2 the results were L929 necroptosis 3.7, S1P4 ag 13.4*, Dynein cargo inh 0.108, TNF death inh 3.7, Tb hexokinase 1.2, S1P4 antagonist -3.1, S1P4 agonist cf -1.5 and S1P1 ag 0.0.
O=C(CCNc1n[nH]c(=O)[nH]c1=O)N/N=C\c1cccc(OCc2ccccc2)c1 was read as L929 necroptosis 3.1, S1P4 ag 1.5, Dynein cargo inh -0.284, TNF death inh 8.7, Tb hexokinase -8.8 and S1P4 antagonist 4.3.
For OCC1(Cc2ccccc2)CCN(Cc2ccc(C(F)(F)F)cc2)CC1 the results were L929 necroptosis 0.5, S1P4 ag -0.4, Dynein cargo inh -1.52, TNF death inh 0.8, Tb hexokinase 4.2 and S1P4 antagonist 6.3.
Screening CCCn1c(SCC(=O)Nc2ccc3c(c2)CCC3)n[nH]c1=O returned L929 necroptosis 0.8, S1P4 ag 16.4*, Dynein cargo inh 0.441, TNF death inh 4.8, Tb hexokinase -1.2, S1P4 antagonist 1.9, S1P4 agonist cf -1.4 and S1P1 ag -7.7.
For CCCNS(=O)(=O)c1cc(Cl)ccc1OC the results were L929 necroptosis 14.5, S1P4 ag 16.9*, Dynein cargo inh 0.925, TNF death inh 1.0, Tb hexokinase 0.0, S1P4 antagonist 1.1, S1P4 agonist cf -1.2 and S1P1 ag -2.0.
For Cc1cccc(NC(=O)C2CC(=O)N(c3ccccc3)C2)c1C (configuration not stated) the results were L929 necroptosis 0.0, S1P4 ag -1.7, Dynein cargo inh -0.261, TNF death inh 0.3, Tb hexokinase 3.0 and S1P4 antagonist 17.5.
CCOC(=O)C1(Cc2cccc(F)c2)CCN(Cc2ccc(COC)o2)CC1 was read as L929 necroptosis 0.0, S1P4 ag 1.4, Dynein cargo inh -0.945, TNF death inh 0.8, Tb hexokinase -2.1 and S1P4 antagonist -1.3.
`CCOC(=O)CC1Sc2ccccc2NC1=S` (configuration not stated) gave L929 necroptosis -1.0, S1P4 ag 63.4*, Dynein cargo inh 1.17, TNF death inh 1.3, Tb hexokinase -24.8, S1P4 antagonist 12.5, S1P4 agonist cf -0.8 and S1P1 ag -0.8.
Screening Cc1ccc2nc3c(cc(C#N)c(=O)n3-c3nccs3)c(=O)n2c1 returned L929 necroptosis 0.9, S1P4 ag 31.4*, Dynein cargo inh -0.21, TNF death inh 0.9, Tb hexokinase -6.4, S1P4 antagonist -40.1, S1P4 agonist cf 14.5* and S1P1 ag 23.6*.
For CCCCNC(=O)N1CCc2ccccc2C1 the results were L929 necroptosis -0.2, S1P4 ag 0.6, Dynein cargo inh -0.195, TNF death inh 2.6, Tb hexokinase -8.1 and S1P4 antagonist -20.8.
For CCOc1ccccc1OCCCCCc1c(C)n[nH]c1C the results were L929 necroptosis -0.5, S1P4 ag 11.3*, Dynein cargo inh 1.23, TNF death inh -1.0, Tb hexokinase -5.6, S1P4 antagonist 0.0, S1P4 agonist cf 11.4* and S1P1 ag 3.4.
`CO/N=C/C1CCN(c2ncc(C(F)(F)F)cc2Cl)C1=O` (configuration not stated) gave L929 necroptosis 2.1, S1P4 ag -1.0, Dynein cargo inh 1.13, TNF death inh 0.9, Tb hexokinase 6.0 and S1P4 antagonist -6.3.
For CC(C)(C)c1cc2nc3c(c(=O)n2[nH]1)CN(Cc1ccccc1)C3=O the results were L929 necroptosis 0.4, S1P4 ag 1.1, Dynein cargo inh -0.415, TNF death inh 3.8, Tb hexokinase -14.6 and S1P4 antagonist -5.5.
Screening O=S(=O)(NC1c2cccc3cccc(c23)C1N1CCNCC1)c1ccc(Cl)cc1 (configuration not stated) returned L929 necroptosis 4.7, S1P4 ag -0.7, Dynein cargo inh 3.82, TNF death inh -1.3, Tb hexokinase 5.2 and S1P4 antagonist 6.2.
Screening C=C(C)CNC(=S)N/N=C/c1c(F)cccc1F returned L929 necroptosis -0.8, S1P4 ag 1.3, Dynein cargo inh 1, TNF death inh -1.0, Tb hexokinase -3.4 and S1P4 antagonist -10.0.
Screening CCCCc1nnc2c(N(C)S(=O)(=O)c3ccccc3)nc3ccccc3n12 returned L929 necroptosis 0.3, S1P4 ag 1.3, Dynein cargo inh 1.53, TNF death inh -0.6, Tb hexokinase 2.3 and S1P4 antagonist -0.4.
COCCCNC(=O)c1ccc(Cn2c(=O)c3ccccc3n(Cc3ccccc3C#N)c2=O)cc1 was read as L929 necroptosis 0.9, S1P4 ag 58.2*, Dynein cargo inh 0.18, TNF death inh -0.6, Tb hexokinase -14.2, S1P4 antagonist -87.8, S1P4 agonist cf -2.2 and S1P1 ag -4.0.
For COc1ccc(C(=O)NCc2nnc(SC)n2Cc2ccccc2)cc1 the results were L929 necroptosis 1.7, S1P4 ag -1.1, Dynein cargo inh -0.0306, TNF death inh 0.7, Tb hexokinase -2.7 and S1P4 antagonist -14.6.
Screening Cc1cc(C)nc(N/N=C/c2ccc(N3CCOCC3)cc2)n1 returned L929 necroptosis 0.7, S1P4 ag 175.2*, Dynein cargo inh 1.85, TNF death inh 1.1, Tb hexokinase -37.1, S1P4 antagonist 15.4, S1P4 agonist cf 21.1* and S1P1 ag 0.6.
For CCCOc1ccc(/C=N/Nc2cccc([N+](=O)[O-])c2)c(O)c1 the results were L929 necroptosis 1.9, S1P4 ag 0.1, Dynein cargo inh -0.242, TNF death inh 3.7, Tb hexokinase -6.9 and S1P4 antagonist -5.9.
